From ChEMBL document CHEMBL1157729, “Structure-activity relationship and mechanism of action studies of manzamine analogues for the control of neuroinflammation and cerebral infections” (J Med Chem, 2010)
pIC50: −log10 of the molar value. In brackets after ≈: the same amount, converted by molar mass.

Experiments:
Plasmodium falciparum [1] = assay: Antiplasmodial activity against chloroquine-sensitive Plasmodium falciparum D6 after 72 hrs by LDH assay; format: functional, organism-based; conditions: Plasmodium falciparum, D6, 72 h; read-out: IC50
Plasmodium falciparum [2] = assay: Antiplasmodial activity against chloroquine-resistant Plasmodium falciparum W2 after 72 hrs by LDH assay; format: functional, organism-based; conditions: Plasmodium falciparum, W2, 72 h; read-out: IC50
Vero [3] = assay: Cytotoxicity against african green monkey Vero cells up to 4.6 ug/mL after 48 hrs by neutral red assay; format: cell-based; conditions: chlorocebus sabaeus
How it was run: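 Vero cells were seeded at 25,000 cells/well and incubated for 24 h, then exposed to serially diluted samples for 48 h. Viable cells were counted by Neutral Red assay, with doxorubicin as positive control. IC50 was taken from dose-response curves.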

[4] = system: Mycobacterium tuberculosis; assay: Antimycobacterial activity against Mycobacterium tuberculosis H37Rv; format: functional, organism-based
Candida albicans = assay: Antifungal activity against Candida albicans ATCC 90028; format: functional, organism-based
How it was run: (§1)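 Broth microdilution per modified CLSI method; samples serially diluted in 20% DMSO/saline, tested in duplicate; inocula set by OD630 of suspensions in incubation broth; growth read at 630 nm before and after incubation; amphotericin B drug control.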

Cryptococcus neoformans = assay: Antifungal activity against Cryptococcus neoformans ATCC 90113; format: functional, organism-based; how it was run: as §1
[5] = system: Mycobacterium intracellulare; assay: Antimycobacterial activity against Mycobacterium intracellular ATCC 23068; format: functional, organism-based
How it was run: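 Modified Franzblau method; samples serially diluted in 20% DMSO/saline, tested in duplicate; inoculum set by OD630; fluorescence read at 544ex/590em before and after incubation; ciprofloxacin drug control.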

[6] = Antineuroinflammatory activity in LPS-stimulated rat neonatal microglia assessed as inhibition of PMA-induced superoxide anion production preincubated 15 mins prior to PMA challenge measured after 70 mins; format: functional, cell-based
[7] = Antineuroinflammatory activity in LPS-stimulated rat neonatal microglia assessed as inhibition of PMA-induced TXB2 production preincubated 15 mins prior to PMA challenge measured after 70 mins; format: functional, cell-based
[8] = Antineuroinflammatory activity in LPS-stimulated rat neonatal microglia assessed as drug level causing 50% PMA-induced LDH release preincubated 15 mins prior to PMA challenge measured after 70 mins; format: functional
How it was run: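 Neonatal rat microglia (2 × 10^5/well) primed with E. coli LPS 0.3 ng/mL for 17 h at 35.9 °C, washed with HBSS, given compound (0.01–10 μM) or DMSO 15 min, then PMA 1 μM; LDH read spectrophotometrically after 70 min; LDH50 relative to Triton X-100 (0.1%) release; duplicates.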

Vero [9] = assay: Cytotoxicity against african green monkey Vero cells after 48 hrs by neutral red assay; format: cell-based; conditions: chlorocebus sabaeus
How it was run: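 Vero cells seeded at 25,000/well and grown 24 h, then exposed to serially diluted samples for 48 h. Viable cells measured by neutral red assay, with doxorubicin as positive control. IC50 taken from dose-response curves.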

| SMILES | IC50 (Plasmodium falciparum [1]) [µg/mL] | IC50 (Plasmodium falciparum [2]) [µg/mL] | Activity (Vero [3]) | MIC [4] [µg/mL] | IC50 (Candida albicans) [µg/mL] | IC50 (Cryptococcus neoformans) [µg/mL] | IC50 [5] [µg/mL] | pIC50 [6] | pIC50 [7] | Activity [8] [µM] | IC50 (Vero [9]) [µg/mL] |
| --- | --- | --- | --- | --- | --- | --- | --- | --- | --- | --- | --- |
| CN1CCc2c([nH]c3ccccc23)C1C1=C[C@@]2(O)CC/C=C\CCCCN3CC[C@@H]1[C@]1(C[C@@H]4/C=C\CCCCN4[C@H]12)C3 (some centres undefined) | 0.31 (≈ 0.547 µM) | 0.44 (≈ 0.776 µM) | Non-toxic | > 64 | > 20 | 6 (≈ 10.6 µM) | 0.7 (≈ 1.23 µM) | < 5.00 | 4.91 | 8 | – |
| COc1ccc2[nH]c3c(c2c1)CCNC3C1=C[C@@]2(O)CC/C=C\CCCCN3CC[C@@H]1[C@]1(C[C@@H]4/C=C\CCCCN4[C@H]12)C3 (some centres undefined) | 0.057 (≈ 0.0978 µM) | 0.064 (≈ 0.11 µM) | – | > 64 | > 20 | 2 (≈ 3.43 µM) | 0.2 (≈ 0.343 µM) | 5.66 | 5.78 | 3 | 0.2 (≈ 0.343 µM) |
| COc1ccc2[nH]c3c(C4=C[C@@]5(O)CC/C=C\CCCCN6CC[C@@H]4[C@]4(C[C@@H]7/C=C\CCCCN7[C@H]45)C6)nccc3c2c1 [6-METHOXYMANZAMINE A] | 0.028 (≈ 0.0484 µM) | 0.058 (≈ 0.1 µM) | – | > 64 | 5 (≈ 8.64 µM) | 3 (≈ 5.18 µM) | 0.8 (≈ 1.38 µM) | 7.00 | 6.96 | >10 | 0.5 (≈ 0.864 µM) |
| O=[N+]([O-])c1ccc2[nH]c3c(C4=C[C@@]5(O)CC/C=C\CCCCN6CC[C@@H]4[C@]4(C[C@@H]7/C=C\CCCCN7[C@H]45)C6)nccc3c2c1 [6-NITROMANZAMINE A] | 0.018 (≈ 0.0303 µM) | 0.028 (≈ 0.0472 µM) | – | 1.6 (≈ 2.69 µM) | > 20 | 2.5 (≈ 4.21 µM) | 0.15 (≈ 0.253 µM) | – | – | – | 270 (≈ 455 µM) |
| CC(=O)Oc1cccc2c1[nH]c1c(C3=C[C@@]4(O)CC/C=C\CCCCN5CC[C@@H]3[C@]3(C[C@@H]6/C=C\CCCCN6[C@H]34)C5)nccc12 [8-ACETOXYMANZAMINE A] | 0.029 (≈ 0.0478 µM) | – | – | – | – | – | – | – | – | – | 670 (≈ 1100 µM) |
| CCCCn1c2ccccc2c2ccnc(C3=C[C@@]4(O)CC/C=C\CCCCN5CC[C@@H]3[C@]3(C[C@@H]6/C=C\CCCCN6[C@H]34)C5)c21 [9-N-BUTYLMANZAMINE A] | 0.33 (≈ 0.546 µM) | 1.3 (≈ 2.15 µM) | – | 128 (≈ 212 µM) | > 20 | > 20 | > 20 | 6.92 | 6.40 | >10 | 2 (≈ 3.31 µM) |
| CCn1c2ccccc2c2ccnc(C3=C[C@@]4(O)CC/C=C\CCCCN5CC[C@@H]3[C@]3(C[C@@H]6/C=C\CCCCN6[C@H]34)C5)c21 [9-N-ETHYLMANZAMINE A] | 0.14 (≈ 0.243 µM) | 0.47 (≈ 0.815 µM) | – | > 128 | 20 (≈ 34.7 µM) | 10 (≈ 17.3 µM) | 0.5 (≈ 0.867 µM) | 5.01 | < 5.00 | >10 | 1.5 (≈ 2.6 µM) |
| CC(C)CCn1c2ccccc2c2ccnc(C3=C[C@@]4(O)CC/C=C\CCCCN5CC[C@@H]3[C@]3(C[C@@H]6/C=C\CCCCN6[C@H]34)C5)c21 [9-N-ISOPENTYLMANZAMINE A] | 2.3 (≈ 3.72 µM) | 3.8 (≈ 6.14 µM) | Non-toxic | 128 (≈ 207 µM) | > 20 | > 20 | 6.5 (≈ 10.5 µM) | 5.49 | 5.49 | >10 | – |
| Cn1c2ccccc2c2ccnc(C3=C[C@@]4(O)CC/C=C\CCCCN5CC[C@@H]3[C@]3(C[C@@H]6/C=C\CCCCN6[C@H]34)C5)c21 [9-N-METHYLMANZAMINE A] | 1.9 (≈ 3.38 µM) | 1 (≈ 1.78 µM) | Non-toxic | > 64 | > 20 | > 20 | > 20 | < 5.00 | < 5.00 | >10 | – |
